# ChEMBL document CHEMBL4385646, “Structural development of 1H-pyrazolo-[3,4-b]pyridine-4-carboxylic acid derivatives as human peroxisome proliferator-activated receptor alpha (PPARα)-selective agonists” (Bioorg Med Chem Lett, 2019)
# Residue numbers refer to the chain shown, from its start. pEC50, pIC50: −log10 of the molar value.
# Tests used:
# [1] = molecular target: T1, Peroxisome proliferator-activated receptor alpha (Homo sapiens, UniProt Q07869); test: Transactivation of human GAL4-fused PPARalpha LBD expressed in human HepG2 cells after 24 hrs by renilla luciferase reporter gene assay; format: cell-based
# T1 sequence (Q07869 whole entry): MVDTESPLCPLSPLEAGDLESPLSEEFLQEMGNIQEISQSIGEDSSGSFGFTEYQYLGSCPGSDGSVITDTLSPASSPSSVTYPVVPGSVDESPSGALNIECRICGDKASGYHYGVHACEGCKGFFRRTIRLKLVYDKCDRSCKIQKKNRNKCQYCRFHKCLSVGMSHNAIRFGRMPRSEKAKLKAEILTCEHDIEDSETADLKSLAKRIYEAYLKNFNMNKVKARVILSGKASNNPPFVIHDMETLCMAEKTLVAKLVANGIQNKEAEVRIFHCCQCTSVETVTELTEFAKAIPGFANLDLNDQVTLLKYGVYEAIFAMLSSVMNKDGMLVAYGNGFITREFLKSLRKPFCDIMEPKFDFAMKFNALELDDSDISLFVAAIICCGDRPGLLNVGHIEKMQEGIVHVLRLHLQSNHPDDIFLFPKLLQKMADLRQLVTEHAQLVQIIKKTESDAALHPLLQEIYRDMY
# [2] = molecular target: T2, Peroxisome proliferator-activated receptor alpha (Mus musculus, UniProt P23204); test: Transactivation of mouse GAL4-fused PPARalpha expressed in human HepG2 cells after 24 hrs by dual renilla-luciferase reporter gene assay; format: cell-based
# T2 sequence (P23204 whole entry): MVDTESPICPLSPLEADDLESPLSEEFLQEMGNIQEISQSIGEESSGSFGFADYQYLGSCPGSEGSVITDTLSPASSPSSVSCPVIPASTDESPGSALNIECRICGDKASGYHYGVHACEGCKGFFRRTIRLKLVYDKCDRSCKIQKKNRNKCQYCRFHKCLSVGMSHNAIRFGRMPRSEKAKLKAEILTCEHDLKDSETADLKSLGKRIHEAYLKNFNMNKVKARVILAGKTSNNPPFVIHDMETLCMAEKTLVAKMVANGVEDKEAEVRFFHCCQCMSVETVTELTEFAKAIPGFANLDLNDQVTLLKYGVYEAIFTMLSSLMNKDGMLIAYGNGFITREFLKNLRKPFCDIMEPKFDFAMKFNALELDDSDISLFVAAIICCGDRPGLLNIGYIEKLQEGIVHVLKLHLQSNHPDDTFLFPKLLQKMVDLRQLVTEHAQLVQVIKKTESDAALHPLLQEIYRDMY
# Procedure, shortened: (§1)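 HepG2 cells carried GAL4-fused human PPARγ or PPARδ, or mouse or rat PPARα, plus the 4xUAS-tk-luc reporter. Cells treated across a concentration range for 24 h. Luciferase normalized to Renilla activity and expressed as fold induction over vehicle, set as 1.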
# [3] = molecular target: T3, Peroxisome proliferator-activated receptor alpha (Rattus norvegicus, UniProt P37230); test: Transactivation of rat GAL4-fused PPARalpha expressed in human HepG2 cells after 24 hrs by dual renilla-luciferase reporter gene assay; format: cell-based; procedure, shortened: as §1
# T3 sequence (P37230 whole entry): T2 sequence (P23204 whole entry) with I41L, G50S, V85A, I86V, A88T, S96N, V135A, G207A, D265N
# [4] = Effect on cyclophilinA expression in human FLC4 cells after 48 hrs by SYBR green dye-based RT-PCR analysis; format: ADME, cell-based
# [5] = Solubility of the compound in pH 7.4 PBS at 100 uM incubated for 10 mins under shaking condition by HPLC analysis; format: physicochemical
# Procedure, shortened: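 Aqueous solubility determined in PBS, pH 7.4; reported in μM.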
# [6] = Apparent permeability from apical to basolateral side in human Caco2 cells at 25 uM measured up to 2 hrs by LC/MS/MS analysis; format: ADME, cell-based; conditions: Caco-2
# Procedure, shortened: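 Caco-2 monolayers; permeability measured apical-to-basolateral (A–B) at 25 μM compound, reported as ×10⁻⁶ cm/s.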
# [7] = Protein binding in human plasma at 20 uM after 5 hrs by LC/MS/MS analysis; format: ADME, cell-free; conditions: read-out: PPB (converted)
# Procedure, shortened: (§2)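 Compound at 20 μM incubated with plasma at 37°C for 5 h; percent bound to protein determined. Final DMSO 0.2%.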
# [8] = Protein binding in rat plasma at 20 uM after 5 hrs by LC/MS/MS analysis; format: ADME, cell-free; conditions: read-out: PPB; procedure, shortened: as §2
# [9] = Metabolic stability in human liver microsomes assessed as parent compound remaining at 0.5 uM after 60 mins in presence of NADPH by LC/MS/MS analysis; format: ADME, Microsome; conditions: liver microsomes, read-out: Stability
# Procedure, shortened: (§3)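 Compound at 0.5 μM incubated with liver microsomes at 37°C for 1 h; result given as percent remaining. Final DMSO 0.2%.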
# [10] = Metabolic stability in rat liver microsomes assessed as parent compound remaining at 0.5 uM after 60 mins in presence of NADPH by LC/MS/MS analysis; format: ADME, Microsome; conditions: liver microsomes, read-out: Stability; procedure, shortened: as §3
# [11] = molecular target: Peroxisome proliferator-activated receptor alpha (Homo sapiens) (UniProt Q07869); test: Displacement of fluormone pan-PPAR green from GST-tagged human PPARalpha ligand binding domain after 3 hrs by TR-FRET assay
smiles,measurement,setting,value
Cc1cc(C(=O)O)c2c(C(C)C)nn(-c3ccc(Cl)cc3)c2n1,pEC50,[1],6.18
same,pEC50,[2],4.95
same,pEC50,[3],4.80
same,Activity,[4],Non-Toxic
same,"solubility at 10 min, 100 µM",[5],> 95 µM
same,"Papp A→B at 2 h, 25 µM",[6],51.8 ×10⁻⁶ cm/s
same,"fraction unbound at 5 h, 20 µM",[7],0.003
same,"fraction unbound at 5 h, 20 µM",[8],0.01
same,"remaining at 1 h, 0.5 µM",[9],91%
same,"remaining at 1 h, 0.5 µM",[10],87%
same,pIC50,[11],5.35
